{
  "source": "ChEMBL document CHEMBL4393678",
  "about": "“Novel Tetrahydroquinazolinamines as Selective Histamine 3 Receptor Antagonists for the Treatment of Obesity” (J Med Chem, 2019)",
  "key": {"Mus musculus [1]": {"test_system": "Mus musculus", "test": "Anorexic effect in 12 hrs fasted db/db-induced obese C57BL/6J mouse model assessed as reduction in cumulative food intake at 20 mg/kg, po pretreated for 30 mins followed by food addition measured after 4 hrs in presence of H3R agonist-imitet", "format": "functional, organism-based", "outline": "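Mice starved 12 h (8:00 am to 8:00 pm) with water available, then housed singly. Compound given orally in 5% gum acacia in normal saline; vehicle group received the same. Cumulative food intake measured over 4 h of the night phase (9:00 pm to 1:00 am), starting 30 min after dosing. Antagonism arms: imitet 5 mg/kg i.p. 30 min before compound, or α-methyl-DL-histidine 20 mg/kg i.p. 2 h before.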"}, "[2]": {"target": "D(3) dopamine receptor (Homo sapiens) (UniProt P35462)", "sequence (P35462 whole entry)": "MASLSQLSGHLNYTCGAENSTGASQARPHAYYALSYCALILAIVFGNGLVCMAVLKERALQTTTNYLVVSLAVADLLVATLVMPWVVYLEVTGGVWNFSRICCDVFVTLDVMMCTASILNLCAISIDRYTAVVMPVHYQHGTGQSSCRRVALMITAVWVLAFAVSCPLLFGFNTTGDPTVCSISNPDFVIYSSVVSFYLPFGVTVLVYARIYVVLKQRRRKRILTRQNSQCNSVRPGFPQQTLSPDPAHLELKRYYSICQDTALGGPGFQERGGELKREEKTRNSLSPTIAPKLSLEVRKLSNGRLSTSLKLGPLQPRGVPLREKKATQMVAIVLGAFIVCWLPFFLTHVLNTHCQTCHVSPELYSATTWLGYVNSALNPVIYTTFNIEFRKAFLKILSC", "test": "Agonist activity at D3 receptor (unknown origin)"}, "Mus musculus [3]": {"test_system": "Mus musculus", "test": "Anti-obesity activity in high fat diet-induced obese C57BL/6J mouse model assessed as reduction in body fat mass at 10 mg/kg, po measured after 6 weeks relative to control by NMR-based magnetic resonance imaging analysis", "format": "functional", "outline": "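Male C57BL/6J mice on high-fat diet dosed orally for six weeks against a vehicle-treated high-fat diet group and a chow group. Body composition (fat mass, lean mass, % body fat) measured by EchoMRI live scanning. n=5-6. One-way ANOVA with Newman-Keuls test.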"}, "[4]": {"target": "T1, Muscarinic acetylcholine receptor M5 (Homo sapiens) (UniProt P08912)", "T1 sequence (whole entry)": "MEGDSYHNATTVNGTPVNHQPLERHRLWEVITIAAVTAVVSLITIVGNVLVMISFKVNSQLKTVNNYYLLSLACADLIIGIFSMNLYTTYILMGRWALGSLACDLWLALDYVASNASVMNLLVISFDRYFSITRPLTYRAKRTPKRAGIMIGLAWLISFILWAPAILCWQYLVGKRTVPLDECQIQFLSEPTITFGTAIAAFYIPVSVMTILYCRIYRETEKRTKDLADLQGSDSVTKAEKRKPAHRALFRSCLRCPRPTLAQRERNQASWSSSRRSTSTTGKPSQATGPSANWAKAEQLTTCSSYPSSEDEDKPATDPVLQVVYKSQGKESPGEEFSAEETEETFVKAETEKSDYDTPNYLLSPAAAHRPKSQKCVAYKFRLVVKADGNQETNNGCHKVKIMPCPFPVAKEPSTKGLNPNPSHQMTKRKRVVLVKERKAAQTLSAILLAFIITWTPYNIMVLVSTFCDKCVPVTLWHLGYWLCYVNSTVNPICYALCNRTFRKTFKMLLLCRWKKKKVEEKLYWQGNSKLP", "test": "Agonist activity at M5R (unknown origin) expressed in HEK293 cells harboring luc2P/NFAT-RE plasmid at 10 uM after 6 to 8 hrs by luciferase reporter gene assay", "format": "cell-based", "outline": "(§1)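 NFAT-RE luciferase assay in HEK293T cells transiently co-transfected with luc2P/NFAT-RE plasmid and receptor plasmid. Cells plated in DMEM and incubated overnight at 37 °C, 5% CO₂. Compounds and reference ligands applied for 6-8 h. Luciferase read after adding Bright-Glo substrate (1 mg/ml final).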"}, "[5]": {"test": "Ratio of fCmax in C57BL/6J mouse brain to IC50 for recombinant human Gi-coupled H3 receptor expressed in HEK293T cells assessed as reduction in histamine-induced inhibition of forskolin-stimulated cAMP accumulation", "format": "cell-based", "outline": "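Fasted male C57BL/6J mice received a single oral dose of 20 mg/kg in gum acacia suspension. Brain Cmax came from LC-MS/MS of brain homogenate. Unbound brain fraction was measured by equilibrium dialysis of brain tissue homogenate. Unbound Cmax, converted to nM, was divided by the H3R antagonist IC50 from the GloSensor cAMP assay in transfected HEK293T cells.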"}, "[6]": {"test": "Toxicity in lean C57BL/6J mouse assessed as effect on cumulative food intake at 20 mg/kg, po", "format": "organism-based", "conditions": "in vivo", "outline": "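Lean male C57BL/6J mice fasted 12 h (8 am-8 pm, water available), singly housed, given 20 mg/kg orally in 5% gum acacia/saline or vehicle. Cumulative food intake measured over 4 h night phase (9 pm-1 am) starting 30 min after dosing.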"}, "[7]": {"target": "Voltage-gated inwardly rectifying potassium channel KCNH2 (Homo sapiens, UniProt Q12809)", "sequence (Q12809 whole entry)": "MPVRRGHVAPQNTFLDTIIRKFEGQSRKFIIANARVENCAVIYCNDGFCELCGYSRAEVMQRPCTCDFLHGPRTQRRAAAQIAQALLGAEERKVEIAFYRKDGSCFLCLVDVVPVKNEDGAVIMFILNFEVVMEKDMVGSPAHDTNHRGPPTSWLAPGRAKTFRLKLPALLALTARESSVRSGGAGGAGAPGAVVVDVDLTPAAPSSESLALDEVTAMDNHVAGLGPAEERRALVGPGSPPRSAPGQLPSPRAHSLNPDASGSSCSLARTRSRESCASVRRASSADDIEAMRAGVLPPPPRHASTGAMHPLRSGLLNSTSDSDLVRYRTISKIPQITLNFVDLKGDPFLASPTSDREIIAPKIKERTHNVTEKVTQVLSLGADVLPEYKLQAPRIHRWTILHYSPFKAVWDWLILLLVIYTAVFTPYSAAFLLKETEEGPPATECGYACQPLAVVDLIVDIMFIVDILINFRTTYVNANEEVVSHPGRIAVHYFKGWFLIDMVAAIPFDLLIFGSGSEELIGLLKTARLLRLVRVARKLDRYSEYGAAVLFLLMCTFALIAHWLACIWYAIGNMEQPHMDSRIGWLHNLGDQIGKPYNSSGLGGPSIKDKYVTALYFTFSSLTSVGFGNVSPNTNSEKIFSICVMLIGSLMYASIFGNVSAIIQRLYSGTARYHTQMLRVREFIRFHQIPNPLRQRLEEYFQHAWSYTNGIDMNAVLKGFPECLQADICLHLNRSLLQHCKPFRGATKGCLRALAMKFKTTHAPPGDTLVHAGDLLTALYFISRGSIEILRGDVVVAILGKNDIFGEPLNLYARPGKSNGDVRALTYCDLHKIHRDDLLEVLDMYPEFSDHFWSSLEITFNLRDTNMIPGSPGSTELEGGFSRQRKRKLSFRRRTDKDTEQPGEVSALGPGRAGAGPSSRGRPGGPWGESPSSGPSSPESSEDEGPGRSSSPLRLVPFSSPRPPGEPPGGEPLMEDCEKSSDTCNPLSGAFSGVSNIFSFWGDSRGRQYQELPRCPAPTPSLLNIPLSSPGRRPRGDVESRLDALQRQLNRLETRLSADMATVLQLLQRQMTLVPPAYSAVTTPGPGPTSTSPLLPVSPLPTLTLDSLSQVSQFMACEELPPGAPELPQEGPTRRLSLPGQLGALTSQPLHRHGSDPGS", "test": "Inhibition of tracer Red binding to human ERG expressed in membranes up to 10 uM after 3 hrs by fluorescence polarization assay"}, "[8]": {"target": "T2, 5-hydroxytryptamine receptor 2C (Homo sapiens) (UniProt P28335)", "T2 sequence (whole entry)": "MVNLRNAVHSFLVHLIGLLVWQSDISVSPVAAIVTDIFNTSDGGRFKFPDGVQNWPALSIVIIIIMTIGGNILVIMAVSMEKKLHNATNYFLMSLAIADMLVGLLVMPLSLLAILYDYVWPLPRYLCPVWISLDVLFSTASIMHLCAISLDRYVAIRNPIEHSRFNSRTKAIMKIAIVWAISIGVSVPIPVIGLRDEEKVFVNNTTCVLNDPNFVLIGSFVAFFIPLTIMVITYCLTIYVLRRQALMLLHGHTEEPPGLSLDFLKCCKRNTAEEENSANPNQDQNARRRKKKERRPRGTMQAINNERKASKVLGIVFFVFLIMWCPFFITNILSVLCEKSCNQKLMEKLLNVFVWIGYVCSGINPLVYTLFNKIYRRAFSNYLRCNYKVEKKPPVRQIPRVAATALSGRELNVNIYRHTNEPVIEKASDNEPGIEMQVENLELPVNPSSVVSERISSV", "test": "Agonist activity at 5HT2CR (unknown origin) expressed in HEK293 cells harboring luc2P/NFAT-RE plasmid at 10 uM after 6 to 8 hrs by luciferase reporter gene assay", "format": "cell-based", "outline": "as §1"}, "[9]": {"test": "Apparent volume of distribution in C57BL/6J mouse serum at 20 mg/kg, po by LC-MS/MS analysis", "format": "ADME, organism-based", "outline": "(§2)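 Male C57BL/6J mice (6-8 weeks, 20 ± 5 g) fasted overnight (12-16 h) got a single 20 mg/kg oral dose as 2.5 mg/mL suspension in 1% w/v gum acacia; n=5 per time point. Serum and brain (PBS homogenate 1:6 w/v) sampled up to 24 h. Parent and demethylated metabolite quantified by LC-MS/MS after liquid-liquid extraction (C18, MRM, phenacetin internal standard; linear 0.25-200 ng/mL). Two-compartment open model fit.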"}, "[10]": {"target": "D(1B) dopamine receptor (Homo sapiens) (UniProt P21918)", "sequence (P21918 whole entry)": "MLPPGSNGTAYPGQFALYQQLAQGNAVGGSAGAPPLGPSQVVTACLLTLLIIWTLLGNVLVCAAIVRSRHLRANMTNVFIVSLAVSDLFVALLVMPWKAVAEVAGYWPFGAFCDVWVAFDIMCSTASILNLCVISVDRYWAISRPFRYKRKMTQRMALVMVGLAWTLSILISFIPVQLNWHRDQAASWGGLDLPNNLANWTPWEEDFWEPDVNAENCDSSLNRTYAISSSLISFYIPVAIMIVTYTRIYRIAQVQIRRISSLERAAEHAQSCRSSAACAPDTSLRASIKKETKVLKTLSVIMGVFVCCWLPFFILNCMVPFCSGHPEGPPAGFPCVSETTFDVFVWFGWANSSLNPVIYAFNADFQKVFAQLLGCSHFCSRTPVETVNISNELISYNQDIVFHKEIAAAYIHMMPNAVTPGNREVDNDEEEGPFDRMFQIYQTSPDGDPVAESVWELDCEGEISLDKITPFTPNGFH", "test": "Agonist activity at Gs-coupled D5 receptor (unknown origin) expressed in HEK293T cells assessed as inhibition of forskolin-stimulated cAMP accumulation preincubated for 10 to 15 followed by forskolin-stimulation by Glo-sensor assay", "format": "functional, cell-based"}, "[11]": {"test": "Tmax in C57BL/6J mouse serum assessed as 4-(2-Amino-8-methyl-5,6,7,8-tetrahydroquinazolin-4-yl)phenol level at 20 mg/kg, po by LC-MS/MS analysis", "format": "ADME, organism-based", "conditions": "in vivo", "outline": "as §2"}, "[12]": {"test": "Tmax in C57BL/6J mouse serum at 20 mg/kg, po by LC-MS/MS analysis", "format": "ADME, organism-based", "outline": "as §2"}, "Mus musculus [13]": {"test_system": "Mus musculus", "test": "Anti-obesity activity in 16 hrs fasted high fat diet-induced obese C57BL/6J mouse model assessed as change in blood glucose level at 10 to 20 mg/kg, po treated prior to glucose addition measured after 15 to 120 mins by IPGTT", "format": "functional, organism-based", "outline": "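Mice fasted 16 h; baseline tail-vein glucose read by glucometer. Glucose given i.p. at 2 g/kg (C57BL/6J) or 1 g/kg (db/db).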"}},
  "note": "The source made the active and inactive calls. The calls are words filed in the database; no cut-off is given here.",
  "data": [
    {"smiles": "COc1ccc(-c2nc(N)nc3c2CCCC3C)cc1", "note": "(racemic)", "values": [
      {"measurement": "Activity", "setting": "Mus musculus [1]", "result": "inactive"},
      {"measurement": "Activity", "setting": "[2]", "result": "inactive"},
      {"measurement": "Activity", "setting": "Mus musculus [3]", "result": "Active"},
      {"measurement": "Activity", "setting": "[4]", "result": "inactive"},
      {"measurement": "Ratio", "setting": "[5]", "result": 8.3},
      {"measurement": "Activity", "setting": "[6]", "result": "Non-Toxic"},
      {"measurement": "inhibition (INH)", "setting": "[7]", "result": "Not Active"},
      {"measurement": "inhibition", "setting": "[8]", "result": "inactive"},
      {"measurement": "Vd/F", "setting": "[9]", "result": 28.5, "unit": "L/kg"},
      {"measurement": "INH", "setting": "[10]", "result": "> 10", "unit": "µM"},
      {"measurement": "Tmax", "setting": "[11]", "result": 15, "unit": "min"},
      {"measurement": "Tmax", "setting": "[12]", "result": 15, "unit": "min"},
      {"measurement": "Activity", "setting": "Mus musculus [13]", "result": "inactive"}
    ]}
  ]
}
